Test results published in ChEMBL document CHEMBL3351434, “Synthesis of novel chromeno-annulated cis-fused pyrano[3,4-c]benzopyran and naphtho pyran derivatives via domino aldol-type/hetero Diels-Alder reaction and their cytotoxicity evaluation” (Bioorg Med Chem Lett, 2014).

Legend:
MCF7 = assay: Cytotoxicity against human MCF7 cells by MTT assay; format: functional, cell-based
A549 = assay: Cytotoxicity against human A549 cells by MTT assay; format: functional, cell-based
MDA-MB-231 = assay: Cytotoxicity against human MDA-MB-231 cells by MTT assay; format: functional, cell-based
[1] = Cytotoxicity against HEK cells by MTT assay; format: cell-based; details: human, hek293
Summary of the method: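 Cells were HEK293, a line derived from normal human embryonic kidney, used as the non-cancer counter-screen. Viability was read by MTT following a previously reported protocol.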

HeLa = assay: Cytotoxicity against human HeLa cells by MTT assay; format: functional, cell-based

Structure (SMILES)	IC50 (MCF7) [µM]	IC50 (A549) [µM]	IC50 (MDA-MB-231) [µM]	Activity [1]	IC50 (HeLa) [µM]
CCC(=O)c1ccc2c(c1O)[C@@H]1c3c(ccc4c(=O)c(-c5ccccc5)c(C)oc34)OC[C@@H]1C(C)(C)O2	20.5	19.3	6.15	Non-toxic	18.2
Cc1oc2c3c(ccc2c(=O)c1C)OC[C@H]1[C@@H]3c2c(ccc(C(=O)c3ccccc3)c2O)OC1(C)C	> 100	> 100	> 100		> 100
COc1cccc2c1C(=O)c1c(O)c3c(c(O)c1C2=O)C[C@@](O)(C(=O)CO)C[C@@H]3O[C@H]1C[C@H](N)[C@H](O)[C@H](C)O1 [DOXORUBICIN]	1.05		0.5		
CC(=O)c1ccc2c(c1O)[C@H]1c3c(ccc4c(=O)c(C)coc34)OC[C@H]1C(C)(C)O2	> 100	> 100	> 100		> 100
Cc1coc2c3c(ccc2c1=O)OC[C@H]1[C@@H]3c2ccc3ccccc3c2OC1(C)C	> 100	> 100	> 100		> 100
CC(=O)c1ccc2c(c1O)[C@@H]1c3c(ccc4c(=O)c(C)c(C)oc34)OC[C@@H]1C(C)(C)O2	> 100	> 100	> 100		> 100
Cc1coc2c3c(ccc2c1=O)OC[C@H]1[C@@H]3c2c(ccc(C(=O)Cc3ccccc3)c2O)OC1(C)C	> 100	> 100	> 100		> 100
CCC(=O)c1ccc2c(c1O)[C@H]1c3c(ccc4c(=O)c(C)coc34)OC[C@H]1C(C)(C)O2	> 100	> 100	> 100		> 100
Cc1coc2c3c(ccc2c1=O)OC[C@H]1[C@@H]3c2c(ccc(C(=O)c3ccccc3)c2O)OC1(C)C	6.24	17	5.68	Non-toxic	1.5
CC(=O)c1ccc2c(c1O)[C@@H]1c3c(ccc4c(=O)c(-c5ccccc5)c(C)oc34)OC[C@@H]1C(C)(C)O2	11.2	2.53	46.8	Non-toxic	4.81
Cc1oc2c3c(ccc2c(=O)c1C)OC[C@H]1[C@@H]3c2c(ccc(C(=O)Cc3ccccc3)c2O)OC1(C)C	> 100	> 100	> 100		> 100
CCC(=O)c1ccc2c(c1O)[C@@H]1c3c(ccc4c(=O)c(C)c(C)oc34)OC[C@@H]1C(C)(C)O2	> 100	> 100	> 100		> 100
Cc1oc2c3c(ccc2c(=O)c1C)OC[C@H]1[C@@H]3c2ccc3ccccc3c2OC1(C)C	> 100	> 100	> 100		> 100
